# In ChEMBL document CHEMBL1146561, “New sesterterpene sulfates from the sponge Darwinella australensis” (J Nat Prod, 2003):
# Columns and labels:
# [1] = Inhibition of cell division in sea urchin fertilized egg; format: functional, Strongylocentrotus intermedius
# How it was run: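 Fertilized eggs of the sea urchin Strongylocentrotus intermedius were scored for inhibition of cell division. IC50 is expressed in μg/mL.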
# K562 = test: Cytotoxicity against human K562 cells by MTT assay; format: functional; conditions: read-out: LC50 (the source's name)
# How it was run: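 Human leukemia K562 line; viability by MTT method; activity expressed as LC50 in μg/mL.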
# Bacillus subtilis = test: Antimicrobial activity against Bacillus subtilis at 25 ug by paper-disk method; format: functional; conditions: read-out: IZ
# How it was run: (§1)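 Paper-disk diffusion assay with 25 μg of sample applied. Activity was read as the diameter of the inhibition zone in mm.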
# Candida albicans = test: Antimicrobial activity against Candida albicans at 25 ug by paper-disk method; format: functional; conditions: read-out: IZ; how it was run: as §1
# Escherichia coli = test: Antimicrobial activity against Escherichia coli at 25 ug by paper-disk method; format: functional; conditions: read-out: IZ; how it was run: as §1
# Staphylococcus aureus = test: Antimicrobial activity against Staphylococcus aureus at 25 ug by paper-disk method; format: functional; conditions: read-out: IZ; how it was run: as §1
# Streptococcus sp. = test: Antimicrobial activity against Streptococcus sp. at 25 ug by paper-disk method; format: functional; conditions: read-out: IZ; how it was run: as §1
Compound,IC50 [1] [µg/mL],CC50 (K562) [µg/mL],zone of inhibition at 25 µg/disc (Bacillus subtilis) [mm],zone of inhibition at 25 µg/disc (Candida albicans) [mm],zone of inhibition at 25 µg/disc (Escherichia coli) [mm],zone of inhibition at 25 µg/disc (Staphylococcus aureus) [mm],zone of inhibition at 25 µg/disc (Streptococcus sp.) [mm]
C[C@H]1CC[C@H]2C(=CCCC2(C)C)[C@@]1(C)CCC(CCCC1=CC(=O)OC1)COS(=O)(=O)[O-].[Na+] (stereo not given in full) [HALISULPHATE 9],50,> 100,< 3,< 3,< 3,< 3,< 3
COC1C=C(CCCC(CC[C@]2(C)C3=CCCC(C)(C)[C@H]3CC[C@@H]2C)COS(=O)(=O)[O-])C(=O)O1.[Na+] (stereo not given in full) [HALISULPHATE 10],35,> 100,< 3,< 3,< 3,< 3,< 3
C[C@H]1CC[C@H]2C(=CC(=O)CC2(C)C)[C@@]1(C)CCC(CCCc1ccoc1)COS(=O)(=O)[O-].[Na+] (stereo not given in full) [HALISULPHATE 8],,> 100,< 3,< 3,< 3,< 3,< 3
